This note sets out measurements from ChEMBL document CHEMBL1158335, “Synthesis and evaluation of some new benzimidazole derivatives as potential antimicrobial agents” (2009).

Calls of active or inactive are those of the source. The calls are words filed in the database; no cut-off is given here.

The subject of test [1] is Bacillus subtilis. Put plainly: Antibacterial activity against Bacillus subtilis MTCC 121 at 10 ug/ml after 24 hrs. It is filed as functional, organism-based. The procedure, abridged: (§1)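 Organisms grown overnight at 37 °C in buffered glucose broth. A loopful (5 mm diameter) was added to buffered glucose broth containing the test compound and incubated at 37 °C for 24 h. Growth was scored against the untreated control as total inhibition, poor, medium or confluent growth.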

The test system of test [2] is Bacillus subtilis. Put plainly: Antibacterial activity against Bacillus subtilis MTCC 121 at 100 ug/ml after 24 hrs. It is filed as functional, organism-based. The procedure, abridged:
as §1

For test [3], the system named is Escherichia coli. Nature of the test: Antibacterial activity against Escherichia coli ATCC 25922 at 100 ug/ml after 24 hrs. It is filed as functional, organism-based. The gist of the method: as §1
In another test the test system is Candida albicans. Nature of the test: Antifungal activity against Candida albicans MTCC 1637 at 30 ug/ml by cup-plate agar diffusion method. The note with it: read-out: DIZ. It is filed as functional. The gist of the method: (§2)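 Cup-plate agar diffusion assay against the fungal strains, with amphotericin B as the reference standard.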
(A growth-free zone around the sample is the usual read-out of agar diffusion tests.)

For test [4], the system named is Bacillus subtilis. Put plainly: Antibacterial activity against Bacillus subtilis MTCC 121 after 24 hrs. It is filed as functional.
The subject of test [5] is Bacillus subtilis. Put plainly: Antibacterial activity against Bacillus subtilis MTCC 121 at 500 ug/ml after 24 hrs. The format is functional, organism-based. The gist of the method: as §1
The subject of the next test is Aspergillus flavus. Put plainly: Antifungal activity against Aspergillus flavus AIIMS isolate at 30 ug/ml by cup-plate agar diffusion method. It is filed as functional. The note with it: read-out: DIZ. The procedure, abridged:
as §2

Test [6] relates to Bacillus subtilis. Put plainly: Antibacterial activity against Bacillus subtilis MTCC 121 at 200 ug/ml after 24 hrs. It is filed as functional, organism-based. The procedure, abridged:
as §1

In test [7] the test system is Escherichia coli. Nature of the test: Antibacterial activity against Escherichia coli ATCC 25922 at 500 ug/ml after 24 hrs. The format is functional, organism-based. The gist of the method:
as §1

In test [8] the test system is Bacillus subtilis. Nature of the test: Antibacterial activity against Bacillus subtilis MTCC 121 at 1 ug/ml after 24 hrs. It is filed as functional, organism-based. The gist of the method:
as §1

The test system of another test is Aspergillus niger. Put plainly: Antifungal activity against Aspergillus niger AIIMS isolate at 30 ug/ml by cup-plate agar diffusion method. The note with it: read-out: DIZ. It is filed as functional. The gist of the method: as §2
Test [9] has as its system Escherichia coli. Nature of the test: Antibacterial activity against Escherichia coli ATCC 25922 after 24 hrs. It is filed as functional.
Test [10] has as its system Escherichia coli. Put plainly: Antibacterial activity against Escherichia coli ATCC 25922 at 200 ug/ml after 24 hrs. The format is functional, organism-based. The procedure, abridged: as §1
In test [11] the test system is Escherichia coli. Nature of the test: Antibacterial activity against Escherichia coli ATCC 25922 at 1 ug/ml after 24 hrs. The format is functional, organism-based. The procedure, abridged:
as §1

The subject of test [12] is Escherichia coli. Put plainly: Antibacterial activity against Escherichia coli ATCC 25922 at 10 ug/ml after 24 hrs. The format is functional, organism-based. The procedure, abridged:
as §1

For the compound `Cc1nc2ccccc2n1Cc1nnc(/N=C/c2cccc(O)c2)s1`, the inhibition result in the test with Bacillus subtilis [1], with Bacillus subtilis [2], in the test with Escherichia coli [3], with Bacillus subtilis [6], with Escherichia coli [7] and in the test with Bacillus subtilis [8] was “inactive” throughout. In addition, the inhibition entry with Escherichia coli [10], in the test on Escherichia coli [11] and in the test on Escherichia coli [12] was “inactive” each time. In addition, the zone of inhibition at 30 µg/mL amounted to 22 mm in the test with Candida albicans, 10 mm with Aspergillus flavus and 10 mm in the test with Aspergillus niger. Moreover, the MIC entry in the test with Bacillus subtilis [4] and in the test on Escherichia coli [9] was “inactive” each time. In addition, the outcome with Bacillus subtilis [5] was inactive.
